Activity calls are given as the source filed them. The rule behind the calls is not given here.
Columns and labels:
A549/CDDP [1] = test: Antiproliferative activity against human A549/CDDP cells after 72 hrs by MTT assay; format: functional, cell-based
Method in brief: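 Cells (A549, A549/DDP, SPC-A-1, LTEP-G-2, non-tumor bronchial epithelial HBE) were exposed in triplicate to vehicle or compound for 72 h. MTT (5 mg/mL in PBS) was then added for 4 h, formazan was dissolved in DMSO, and absorbance was read at 570 nm. IC50 values were derived from viability.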

A549 [2] = test: Induction of ROS generation in human A549 cells 2.1 to 4.2 uM after 60 mins by DHE staining-based fluorescence assay; format: functional, cell-based
Method in brief: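 A549 or A549/DDP cells were treated in triplicate for 60 min with vehicle DMSO (0.1%, v/v) or a range of compound concentrations. Cells were stained with dihydroethidium, and intracellular ROS fluorescence was read on a microplate reader at 300 and 610 nm. Three independent experiments were run.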

Thioredoxin reductase [3] = molecular target: T1, Thioredoxin reductase (Homo sapiens, UniProt Q16881+Q9NNW7+Q86VQ6); test: Inhibition of thioredoxin reductase (unknown origin) after 2 hrs by DTNB dye based microplate spectrophotometry; format: protein assay
Method in brief: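 NADPH-reduced TrxR (0.16 µM) was preincubated in triplicate with vehicle DMSO (0.1%, v/v) or varying compound concentrations for 2 h. It was then reacted with 2 mM DTNB and 200 µM NADPH for 3 min, and absorbance was read at 412 nm. IC50 was derived.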

Thioredoxin reductase [4] = molecular target: T1, Thioredoxin reductase; test: Inhibition of thioredoxin reductase in human A549 cells by DTNB dye based microplate spectrophotometry; format: cell-based
Method in brief: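 A549 or A549/DDP cells were treated with varying compound concentrations for 24 h, then harvested, homogenized and centrifuged. Protein (50 µg) was reacted in triplicate with NADPH and DTNB in TE buffer at 37 °C for 1 h, and TNB was read at 412 nm. Activity was taken from a purified-TrxR standard curve, and IC50 was derived.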

A549 [5] = test: Decrease in TrxR expression in human A549 cells at 2.1 to 4.2 uM after 24 hrs by Western blot method; format: functional, cell-based
Method in brief: (§1)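 Cells were plated at 1 × 10^6/well overnight, then treated 24 h with vehicle DMSO (0.1%, v/v) or compound (A549, 2.1 or 4.2 µM; A549/DDP, 0.6 or 1.2 µM). Lysis was at 4 °C. Lysates were run on SDS-PAGE (7.5% gel, 20 µg/lane) and immunoblotted with ECL detection; phospho-Akt Ser473 and phospho-ERK Thr202/Tyr204 were probed. Bands were normalized to GAPDH (TrxR, Trx) or β-actin. Three independent experiments were run.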

A549 [6] = test: Induction of ROS generation in human A549 cells 2.1 to 4.2 uM after 60 mins by DHE staining-based fluorescence assay in presence of GSH; format: functional, cell-based
A549/CDDP [7] = test: Induction of ROS generation in human A549/CDDP cells 0.6 to 1.2 uM after 60 mins by DHE staining-based fluorescence assay in presence of NAC; format: functional, cell-based
A549 [8] = test: Induction of apoptosis in human A549 cells assessed as increase in Bax expression at 2.1 to 4.2 uM after 24 hrs by Western blot method; format: functional, cell-based; method in brief: as §1
A549/CDDP [9] = test: Induction of apoptosis in human A549/CDDP cells assessed as decrease in Bcl2 expression at 0.6 to 1.2 uM after 24 hrs by Western blot method; format: functional, cell-based; method in brief: as §1
A549/CDDP [10] = test: Induction of apoptosis in human A549/CDDP cells assessed as increase in Bax to Bcl2 ratio at 0.6 to 1.2 uM after 24 hrs by Western blot method; format: functional, cell-based; method in brief: as §1
A549/CDDP [11] = test: Induction of apoptosis in human A549/CDDP cells assessed as increase in cleaved caspase 3 level at 0.6 to 1.2 uM after 24 hrs by Western blot method; format: functional, cell-based; method in brief: as §1
A549 [12] = test: Induction of apoptosis in human A549 cells assessed as increase in cleaved PARP level at 2.1 to 4.2 uM after 24 hrs by Western blot method; format: functional, cell-based; method in brief: as §1
A549 [13] = test: Effect on ERK expression in human A549 cells at 2.1 to 4.2 uM after 24 hrs by Western blot method; format: functional, cell-based; method in brief: as §1
A549/CDDP [14] = test: Effect on ERK expression in human A549/CDDP cells at 0.6 to 1.2 uM after 24 hrs by Western blot method; format: functional, cell-based; method in brief: as §1
A549 [15] = test: Inhibition of NFkappaB phosphorylation in human A549 cells at 2.1 to 4.2 uM after 24 hrs by Western blot method; format: cell-based; method in brief: as §1
[16] = molecular target: RAC-alpha serine/threonine-protein kinase (Homo sapiens) (UniProt P31749); test: Inhibition of Akt phosphorylation in human A549 cells at 2.1 to 4.2 uM after 24 hrs by Western blot method; format: cell-based; method in brief: as §1
A549/CDDP [17] = test: Decrease in P-gp expression in human A549/CDDP cells at 0.6 to 1.2 uM after 24 hrs by Western blot method; format: functional, cell-based
Method in brief: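 A549/DDP cells were treated for 24 h with vehicle DMSO (0.1%, v/v) or 0.6 or 1.2 µM compound. Lysates were run on SDS-PAGE (7.5% gel, 20 µg/lane), blotted to PVDF and probed with anti-P-gp, with detection by ECL. P-gp was normalized to β-actin. Three independent experiments were run.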

[18] = Acute toxicity in ICR mouse assessed as mortality at 200 to 400 mg/kg, ip measured at 4 hr post treatment; format: organism-based; conditions: in vivo
Method in brief: (§2)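 Male and female ICR mice (7 weeks), randomized, 10 per group, given one intraperitoneal dose at 200, 250, 300, 350, 400 or 450 mg/kg. Animals were watched for abnormal behaviour and deaths up to two weeks. Deaths were tallied at 1 h, 4 h, day 3 and days 4-14, with survival on day 14. LD50 was calculated with 95% confidence limits.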

[19] = Acute toxicity in ICR mouse assessed as survival at 350 mg/kg, ip measured on day 14; format: organism-based; conditions: in vivo; method in brief: as §2
[20] = Acute toxicity in ICR mouse assessed as survival at 300 mg/kg, ip measured on day 14; format: organism-based; conditions: in vivo; method in brief: as §2
[21] = Acute toxicity in ICR mouse assessed as survival at 250 mg/kg, ip measured on day 14; format: organism-based; conditions: in vivo; method in brief: as §2
[22] = Toxicity in BALB/c nude mouse xenografted with human A549/CDDP cells assessed as body weight at 20 mg/kg, ip administered daily for 15 consecutive days measured on day 15 (reference value: 21 +/- 1.28 g); format: organism-based; conditions: in vivo
[23] = Toxicity in BALB/c nude mouse xenografted with human A549/CDDP cells assessed as body weight at 40 mg/kg, ip administered daily for 15 consecutive days measured on day 1 (reference value: 19.3 +/- 1.55 g); format: organism-based; conditions: in vivo
[24] = Toxicity in BALB/c nude mouse xenografted with human A549/CDDP cells assessed as body weight at 40 mg/kg, ip administered daily for 15 consecutive days measured on day 15 (reference value: 21 +/- 1.28 g); format: organism-based; conditions: in vivo
Method in brief: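 Athymic BALB/c nude mice of both sexes, 4-5 weeks, inoculated subcutaneously with A549/DDP cells (1 × 10^7/mouse). Once tumors reached 180-200 mm3, mice were randomized and given ip dosing daily for 15 consecutive days. Vehicle was PBS/DMSO/cremophor-EL (8:1:1), given at the same volume to controls. Body weight was recorded on day 1 and day 15. Reported as mean ± SD, n = 8.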

Sequence of RAC-alpha serine/threonine-protein kinase (Homo sapiens) (P31749 whole entry): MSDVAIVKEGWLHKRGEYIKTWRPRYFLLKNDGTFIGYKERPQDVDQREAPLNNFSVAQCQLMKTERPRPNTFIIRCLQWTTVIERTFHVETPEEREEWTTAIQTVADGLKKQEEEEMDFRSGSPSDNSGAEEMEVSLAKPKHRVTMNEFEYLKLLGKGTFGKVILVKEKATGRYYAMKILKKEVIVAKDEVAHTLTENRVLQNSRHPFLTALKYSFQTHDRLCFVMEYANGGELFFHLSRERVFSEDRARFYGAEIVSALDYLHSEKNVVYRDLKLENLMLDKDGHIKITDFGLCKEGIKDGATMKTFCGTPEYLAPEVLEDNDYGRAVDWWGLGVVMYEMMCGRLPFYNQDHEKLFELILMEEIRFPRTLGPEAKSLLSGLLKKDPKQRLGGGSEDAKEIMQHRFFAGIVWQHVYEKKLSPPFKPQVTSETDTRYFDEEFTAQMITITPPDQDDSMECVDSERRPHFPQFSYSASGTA

## COc1cc(/C=C/C(=O)/C=C/c2nc(C)c(C)nc2C)ccc1O
A549/CDDP [1]
  IC50: 0.6 µM
A549 [2]
  Activity: Active
Thioredoxin reductase [3]
  IC50: 2.95 µM
Thioredoxin reductase [4]
  IC50: 1.49 µM
A549 [5]
  Activity: Active
A549 [6]
  Activity: inactive
A549/CDDP [7]
  Activity: inactive
A549 [8]
  Activity: Active
A549/CDDP [9]
  Activity: Active
A549/CDDP [10]
  Activity: Active
A549/CDDP [11]
  Activity: Active
A549 [12]
  Activity: Active
A549 [13]
  Activity: inactive
A549/CDDP [14]
  Activity: inactive
A549 [15]
  inhibition: Active
[16]
  inhibition: Active
A549/CDDP [17]
  Activity: Active
[18]
  Activity: Non-Toxic
[19]
  survival at 14 day: 30%
[20]
  survival at 14 day: 50%
[21]
  survival at 14 day: 60%
[22]
  Activity: 18.6 g
[23]
  Activity: 19.9 g
[24]
  Activity: 19.6 g

From ChEMBL document CHEMBL4428026, “Discovery of New Monocarbonyl Ligustrazine-Curcumin Hybrids for Intervention of Drug-Sensitive and Drug-Resistant Lung Cancer” (J Med Chem, 2016)
